How the values were obtained:
Type in all cases: functional
CCRF-CEM = test: Cytotoxicity against human CCRF-CEM cells assessed as cell growth at 10 uM; details: for growth at 10 µM: Homo sapiens, CCRF-CEM, read-out: Activity
Method in brief: (§1)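 Single-concentration screen at 10 μM across the 60-cell-line panel (nine tissue types); growth percentage recorded per cell line, with inhibition taken as 100 minus growth percentage.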

MOLT-4 = test: Cytotoxicity against human MOLT4 cells assessed as cell growth at 10 uM; details: for growth at 10 µM: Homo sapiens, MOLT-4, read-out: Activity
Method in brief: (§2)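 Single-dose screen at 10 μM across the 60-cell-line panel. Cells grown in RPMI 1640 with 5% FBS and 2 mM L-glutamine, seeded at 5,000–40,000 cells/well according to doubling time, and treated 24 h later. Exposure lasted 48 h at 37 °C, 5% CO₂. Adherent cells were fixed with cold TCA, suspension cells were fixed settled, and both were stained with SRB and read at 515 nm. Growth % was recorded, with inhibition % = 100 − growth %.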

[1] = Cytotoxicity against human […] cells assessed as cell growth at 10 uM; details: for growth at 10 µM: Homo sapiens, RPMI8266, read-out: Activity; method in brief: as §2
SR = test: Cytotoxicity against human SR cells assessed as cell growth at 10 uM; details: for growth at 10 µM: Homo sapiens, SR, read-out: Activity; method in brief: as §2
A549 = test: Cytotoxicity against human A549 cells assessed as cell growth at 10 uM; details: for growth at 10 µM: Homo sapiens, A549, read-out: Activity; method in brief: as §1
HOP-92 = test: Cytotoxicity against human HOP92 cells assessed as cell growth at 10 uM; details: for growth at 10 µM: Homo sapiens, HOP-92, read-out: Activity; method in brief: as §1
NCI-H460 = test: Cytotoxicity against human NCI-H460 cells assessed as cell growth at 10 uM; details: for growth at 10 µM: Homo sapiens, NCI-H460, read-out: Activity; method in brief: as §2
NCI-H522 = test: Cytotoxicity against human NCI-H522 cells assessed as cell growth at 10 uM; details: for growth at 10 µM: Homo sapiens, NCI-H522, read-out: Activity; method in brief: as §2
HCC 2998 = test: Cytotoxicity against human HCC2998 cells assessed as cell growth at 10 uM; details: for growth at 10 µM: Homo sapiens, HCC 2998, read-out: Activity; method in brief: as §1
SF-539 = test: Cytotoxicity against human SF539 cells assessed as cell growth at 10 uM; details: for growth at 10 µM: Homo sapiens, SF-539, read-out: Activity; method in brief: as §2
SNB-19 = test: Cytotoxicity against human SNB19 cells assessed as cell growth at 10 uM; details: read-out: Activity; method in brief: as §2
SNB-75 = test: Cytotoxicity against human SNB75 cells assessed as cell growth at 10 uM; details: for growth at 10 µM: Homo sapiens, SNB-75, read-out: Activity; method in brief: as §2
Malme-3M = test: Cytotoxicity against human MALME-3M cells assessed as cell growth at 10 uM; details: for growth at 10 µM: Homo sapiens, Malme-3M, read-out: Activity; method in brief: as §2
MDA-MB-435 = test: Cytotoxicity against human MDA-MB-435 cells assessed as cell growth at 10 uM; details: read-out: Activity; method in brief: as §2
SK-MEL-5 = test: Cytotoxicity against human SK-MEL-5 cells assessed as cell growth at 10 uM; details: Homo sapiens, SK-MEL-5; read-out: Activity; method in brief: as §2
NCI/ADR-RES = test: Cytotoxicity against human NCI/ADR-RES cells assessed as cell growth at 10 uM; details: Homo sapiens, NCI/ADR-RES; read-out: Activity; method in brief: as §2
786-0 = test: Cytotoxicity against human 786-0 cells assessed as cell growth at 10 uM; details: Homo sapiens, 786-0; read-out: Activity; method in brief: as §1
A498 = test: Cytotoxicity against human A498 cells assessed as cell growth at 10 uM; details: Homo sapiens, A498; read-out: Activity; method in brief: as §1
CAKI-1 = test: Cytotoxicity against human Caki1 cells assessed as cell growth at 10 uM; details: Homo sapiens, CAKI-1; read-out: Activity; method in brief: as §1
RXF 393 = test: Cytotoxicity against human RXF393 cells assessed as cell growth at 10 uM; details: for growth at 10 µM: Homo sapiens, RXF 393, read-out: Activity; method in brief: as §2
SN12C = test: Cytotoxicity against human SN12C cells assessed as cell growth at 10 uM; details: Homo sapiens, SN12C; read-out: Activity; method in brief: as §2
TK-10 = test: Cytotoxicity against human TK10 cells assessed as cell growth at 10 uM; details: Homo sapiens, TK-10; read-out: Activity; method in brief: as §2
MCF7 = test: Cytotoxicity against human MCF7 cells assessed as cell growth at 10 uM; details: Homo sapiens, MCF7; read-out: Activity; method in brief: as §2
[2] = Cytotoxicity against human Hs 578T cells assessed as cell growth at 10 uM; details: read-out: Activity; method in brief: as §1
BT-549 = test: Cytotoxicity against human BT549 cells assessed as cell growth at 10 uM; details: for growth at 10 µM: Homo sapiens, BT-549, read-out: Activity; method in brief: as §1

SMILES	growth at 10 µM (MOLT-4)	growth at 10 µM (SR)	growth at 10 µM (A549)	growth at 10 µM (NCI-H460)	growth at 10 µM (NCI-H522)	growth at 10 µM (HCC 2998)	growth at 10 µM (SF-539)	growth at 10 µM (SNB-19)	growth at 10 µM (SNB-75)	growth at 10 µM (Malme-3M)	growth at 10 µM (MDA-MB-435)	growth at 10 µM (SK-MEL-5)	growth at 10 µM (NCI/ADR-RES)	growth at 10 µM (786-0)	growth at 10 µM (A498)	growth at 10 µM (CAKI-1)	growth at 10 µM (RXF 393)	growth at 10 µM (SN12C)	growth at 10 µM (TK-10)	growth at 10 µM (MCF7)	other results
FC(F)(F)c1cc(Nc2nccc(-c3ccc(-c4ccccc4)nc3)n2)cc(C(F)(F)F)c1	93.4%	97.8%	97.3%	107%	83.3%	124%	95.8%	109%	86.8%	123%	109%	102%	101%	101%	110%	91.6%	143%	86.1%	99.5%	83.2%	growth at 10 µM (CCRF-CEM): 89.7%; growth at 10 µM [1]: 96.2%; growth at 10 µM (HOP-92): 89.7%; growth at 10 µM [2]: 94.8%; growth at 10 µM (BT-549): 106%
FC(F)(F)c1cc(Nc2nccc(-c3cccnc3)n2)cc(C(F)(F)F)c1	95%	87.8%	93.8%	103%	86.5%	118%	97.1%	94%	95.3%	103%	102%	101%	94.7%	97.1%	103%	91.5%	79%	88%	106%	96%	growth at 10 µM [2]: 103%; growth at 10 µM (BT-549): 107%
CC(=O)c1ccc(-c2ccc(-c3ccnc(Nc4cc(C(F)(F)F)cc(C(F)(F)F)c4)n3)cn2)cc1	91%	96.5%	104%	106%	102%	104%	89.7%	110%	78.3%	124%	115%	101%	103%	105%	97.4%	97.4%	113%	93.6%	106%	90.8%	growth at 10 µM (CCRF-CEM): 99.4%; growth at 10 µM [1]: 97.8%; growth at 10 µM (HOP-92): 103%; growth at 10 µM [2]: 110%; growth at 10 µM (BT-549): 99.8%
CC(=O)c1ccccc1-c1ccc(-c2ccnc(NC(=O)Nc3cc(C(F)(F)F)cc(C(F)(F)F)c3)n2)cn1.Cl	–	–	–	–	–	–	–	–	–	–	–	103%	80.9%	79.5%	113%	78.4%	–	88.4%	90.3%	89.8%	Activity (CCRF-CEM): 88.36%; Activity (MOLT-4): 93.09%; Activity [1]: 75.92%; Activity (SR): 97.1%; Activity (A549): 93.55%; Activity (HOP-92): 101%; Activity (NCI-H460): 93.37%; Activity (NCI-H522): 77.27%; Activity (HCC 2998): 88.79%; Activity (SF-539): 91.97%; Activity (SNB-75): 77.47%; Activity (Malme-3M): 85.32%; Activity (RXF 393): 130.46%; Activity (BT-549): 63.01%
